# In ChEMBL document CHEMBL1806492, “Generation of 'Unnatural Natural Product' library and identification of a small molecule inhibitor of XIAP” (Bioorg Med Chem, 2011):
# pKi: −log10 of the molar value. The source made the active and inactive calls. No cut-off for these calls is given here. Residues, ends and D or L forms follow the SMILES beside them. *: point of attachment. Cbz = O=C(OCc1ccccc1)*; CH2F = FC*
# Key:
# [1] = target: E3 ubiquitin-protein ligase XIAP (Homo sapiens) (UniProt P98170); test: Inhibition of human GST-tagged XIAP binding to active human caspase-3 at 3 uM after 1 hrs by GST pull-down assay
# Chain of E3 ubiquitin-protein ligase XIAP (Homo sapiens) (P98170 whole entry, the tested form may be a part): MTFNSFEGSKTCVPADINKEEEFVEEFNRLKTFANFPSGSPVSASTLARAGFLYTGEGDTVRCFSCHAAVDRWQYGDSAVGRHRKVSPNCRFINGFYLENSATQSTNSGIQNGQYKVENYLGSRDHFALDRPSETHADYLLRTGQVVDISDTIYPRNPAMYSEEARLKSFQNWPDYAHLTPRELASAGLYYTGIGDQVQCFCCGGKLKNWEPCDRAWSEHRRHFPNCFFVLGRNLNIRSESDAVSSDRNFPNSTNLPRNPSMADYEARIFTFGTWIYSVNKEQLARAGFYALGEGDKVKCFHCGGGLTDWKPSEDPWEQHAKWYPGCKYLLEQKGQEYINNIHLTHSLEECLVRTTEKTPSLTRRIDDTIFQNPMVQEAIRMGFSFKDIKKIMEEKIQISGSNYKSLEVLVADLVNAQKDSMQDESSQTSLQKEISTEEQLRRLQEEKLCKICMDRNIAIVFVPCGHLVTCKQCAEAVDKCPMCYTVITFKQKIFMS
# [2] = target: E3 ubiquitin-protein ligase XIAP (Homo sapiens) (UniProt P98170); test: Inhibition of human recombinant GST tagged XIAP expressed in Escherichia coli assessed as restoration of XIAP-mediated suppression of caspase-3 activity after 1 hrs using fluorogenic tetrapeptide Ac-DEVD-AFC substrate by caspase de-repression assay
# HeLa [3] = test: Induction of sensitization of human HeLa cells to camptothecin-induced apoptosis assessed as induction DNA fragmentation at 10 uM after 24 hrs by propidium iodide-staining based FACS assay; format: functional, cell-based
# Method in brief: (§1)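 HeLa cells seeded at 1×10^5 cells/well and cultured overnight, then exposed to various concentrations of test compounds for 24 h. Nuclei stained with propidium iodide. Cell death measured by flow cytometry as DNA fragmentation, read as the sub-G1 population.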
# HeLa [4] = test: Induction of sensitization of human HeLa cells to staurosporine-induced apoptosis assessed as induction DNA fragmentation at 10 uM after 24 hrs by propidium iodide-staining based FACS assay; format: functional, cell-based; method in brief: as §1
# Caspase-3 (Homo sapiens) = target: T1, Caspase-3 (Homo sapiens) (UniProt P42574); test: Effect on human caspase-3 activity at 10 uM in the absence of XIAP after 1 hrs using fluorogenic tetrapeptide Ac-DEVD-AFC as substrate
# T1 sequence (whole entry): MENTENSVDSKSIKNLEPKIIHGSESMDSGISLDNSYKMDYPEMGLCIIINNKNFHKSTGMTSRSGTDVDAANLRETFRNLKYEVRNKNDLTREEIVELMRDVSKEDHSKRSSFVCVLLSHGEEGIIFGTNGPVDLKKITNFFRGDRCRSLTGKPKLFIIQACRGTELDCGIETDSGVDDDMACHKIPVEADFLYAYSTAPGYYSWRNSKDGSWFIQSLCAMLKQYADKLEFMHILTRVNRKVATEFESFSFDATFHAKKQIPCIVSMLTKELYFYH
# HeLa [5] = test: Induction of sensitization of human HeLa cells to staurosporine-induced apoptosis assessed as induction DNA fragmentation at 160 nM after 24 hrs by propidium iodide-staining based FACS assay; format: functional, cell-based; method in brief: as §1
# HeLa [6] = test: Induction of sensitization of human HeLa cells to camptothecin-induced apoptosis assessed as induction DNA fragmentation at 160 nM after 24 hrs by propidium iodide-staining based FACS assay; format: functional, cell-based; method in brief: as §1
# HeLa [7] = test: Suppression of camptothecin-induced apoptosis in human HeLa cells assessed as reduction in DNA fragmentation at 100 uM after 24 hrs by propidium iodide-staining based FACS assay; format: functional, cell-based
# Method in brief: (§2)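 HeLa cells seeded at 1×10^5 cells/well, cultured overnight, treated with test compounds at various concentrations for 24 h. Nuclei stained with propidium iodide; cell death scored by flow cytometry as the sub-G1 (fragmented DNA) population.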
# HeLa [8] = test: Suppression of staurosporine-induced apoptosis in human HeLa cells assessed as reduction in DNA fragmentation at 100 uM after 24 hrs by propidium iodide-staining based FACS assay; format: functional, cell-based; method in brief: as §2
# [9] = target: Protein kinase C gamma type (Homo sapiens, UniProt P05129); test: Inhibition of [3H]PDBu binding to PKCgamma-C1A domain peptide
# [10] = target: Protein kinase C beta type (Homo sapiens, UniProt P05771); test: Inhibition of [3H]PDBu binding to PKCbeta-C1A domain peptide
# Chain of Protein kinase C beta type (P05771 whole entry, the tested form may be a part): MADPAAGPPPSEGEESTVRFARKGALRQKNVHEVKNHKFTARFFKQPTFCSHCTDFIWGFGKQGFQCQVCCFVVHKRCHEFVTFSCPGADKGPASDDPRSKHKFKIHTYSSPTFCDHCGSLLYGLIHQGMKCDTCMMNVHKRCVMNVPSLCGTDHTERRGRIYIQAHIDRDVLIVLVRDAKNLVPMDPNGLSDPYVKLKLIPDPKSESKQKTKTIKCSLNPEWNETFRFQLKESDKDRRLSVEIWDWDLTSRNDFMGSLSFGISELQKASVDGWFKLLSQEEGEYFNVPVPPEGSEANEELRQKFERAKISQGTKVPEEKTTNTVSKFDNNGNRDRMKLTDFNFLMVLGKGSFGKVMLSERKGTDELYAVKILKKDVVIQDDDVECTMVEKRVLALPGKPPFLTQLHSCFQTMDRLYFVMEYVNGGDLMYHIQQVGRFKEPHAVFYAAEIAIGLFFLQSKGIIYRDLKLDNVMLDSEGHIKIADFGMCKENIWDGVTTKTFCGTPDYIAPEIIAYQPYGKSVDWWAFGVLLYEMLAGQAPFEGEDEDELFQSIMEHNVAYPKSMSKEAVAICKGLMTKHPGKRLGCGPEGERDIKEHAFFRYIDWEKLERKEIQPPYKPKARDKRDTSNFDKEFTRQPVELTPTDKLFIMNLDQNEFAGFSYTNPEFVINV
# [11] = target: Protein kinase C alpha type (Homo sapiens, UniProt P17252); test: Inhibition of [3H]PDBu binding to PKCalpha-C1A domain peptide
# [12] = target: T2, Protein kinase C epsilon type (Homo sapiens, UniProt Q02156); test: Inhibition of [3H]PDBu binding to PKCepsilon-C1B domain peptide
# T2 sequence (Q02156 whole entry): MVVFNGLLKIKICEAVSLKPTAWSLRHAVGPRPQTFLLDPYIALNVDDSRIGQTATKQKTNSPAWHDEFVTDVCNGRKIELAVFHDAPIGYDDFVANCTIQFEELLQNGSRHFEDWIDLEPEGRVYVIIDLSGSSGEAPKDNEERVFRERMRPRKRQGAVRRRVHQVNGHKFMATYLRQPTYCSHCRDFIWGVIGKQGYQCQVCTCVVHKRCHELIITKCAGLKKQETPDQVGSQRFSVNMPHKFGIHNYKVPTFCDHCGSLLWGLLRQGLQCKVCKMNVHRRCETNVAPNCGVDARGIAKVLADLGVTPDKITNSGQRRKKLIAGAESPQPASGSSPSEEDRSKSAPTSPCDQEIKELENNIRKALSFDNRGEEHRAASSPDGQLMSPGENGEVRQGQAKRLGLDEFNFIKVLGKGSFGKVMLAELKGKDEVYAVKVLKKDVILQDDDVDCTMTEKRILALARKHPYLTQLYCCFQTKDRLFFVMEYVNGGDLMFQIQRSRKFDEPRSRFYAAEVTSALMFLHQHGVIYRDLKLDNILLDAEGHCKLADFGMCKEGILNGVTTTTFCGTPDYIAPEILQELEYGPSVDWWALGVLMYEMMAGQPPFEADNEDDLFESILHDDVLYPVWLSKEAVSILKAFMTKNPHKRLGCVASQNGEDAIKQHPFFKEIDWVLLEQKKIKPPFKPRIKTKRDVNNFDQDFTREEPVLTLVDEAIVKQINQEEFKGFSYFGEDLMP
# HeLa [13] = test: Induction of sensitization of human HeLa cells to camptothecin-induced apoptosis at 10 uM after 48 hrs by trypan blue dye exclusion assay; format: functional, cell-based
# Method in brief: (§3)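 HeLa cells seeded at 2×10^4 cells/well, cultured overnight, then exposed to test compounds at various concentrations for 48 h. Viable cells counted by trypan blue dye exclusion.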
# [14] = target: Protein kinase C delta type (Homo sapiens, UniProt Q05655); test: Inhibition of [3H]PDBu binding to PKCdelta-C1B domain peptide
# Chain of Protein kinase C delta type (Q05655 whole entry, the tested form may be a part): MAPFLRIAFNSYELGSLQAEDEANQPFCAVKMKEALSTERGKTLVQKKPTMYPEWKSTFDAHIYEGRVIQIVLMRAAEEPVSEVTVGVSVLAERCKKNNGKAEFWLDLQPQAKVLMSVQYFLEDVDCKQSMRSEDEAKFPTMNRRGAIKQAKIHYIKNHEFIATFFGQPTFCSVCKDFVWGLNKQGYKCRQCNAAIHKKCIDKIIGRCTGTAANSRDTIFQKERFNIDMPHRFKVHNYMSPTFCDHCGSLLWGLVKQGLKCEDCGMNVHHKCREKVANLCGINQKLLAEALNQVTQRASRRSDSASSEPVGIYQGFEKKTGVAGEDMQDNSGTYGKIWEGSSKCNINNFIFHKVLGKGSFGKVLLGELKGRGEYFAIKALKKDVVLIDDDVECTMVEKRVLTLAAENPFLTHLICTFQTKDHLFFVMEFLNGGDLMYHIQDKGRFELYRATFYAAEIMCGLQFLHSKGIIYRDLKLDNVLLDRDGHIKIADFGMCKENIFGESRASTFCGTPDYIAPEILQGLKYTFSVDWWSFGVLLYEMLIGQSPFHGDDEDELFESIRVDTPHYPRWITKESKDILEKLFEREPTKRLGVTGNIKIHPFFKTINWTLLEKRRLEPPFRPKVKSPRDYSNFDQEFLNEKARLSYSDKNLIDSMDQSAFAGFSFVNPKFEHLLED
# HeLa [15] = test: Induction of sensitization of human HeLa cells to staurosporine-induced apoptosis at 10 uM after 48 hrs by trypan blue dye exclusion assay; format: functional, cell-based; method in brief: as §3
# [16] = target: Protein kinase C eta type (Homo sapiens, UniProt P24723); test: Inhibition of [3H]PDBu binding to PKCeta-C1B domain peptide
# Chain of Protein kinase C eta type (P24723 whole entry, the tested form may be a part): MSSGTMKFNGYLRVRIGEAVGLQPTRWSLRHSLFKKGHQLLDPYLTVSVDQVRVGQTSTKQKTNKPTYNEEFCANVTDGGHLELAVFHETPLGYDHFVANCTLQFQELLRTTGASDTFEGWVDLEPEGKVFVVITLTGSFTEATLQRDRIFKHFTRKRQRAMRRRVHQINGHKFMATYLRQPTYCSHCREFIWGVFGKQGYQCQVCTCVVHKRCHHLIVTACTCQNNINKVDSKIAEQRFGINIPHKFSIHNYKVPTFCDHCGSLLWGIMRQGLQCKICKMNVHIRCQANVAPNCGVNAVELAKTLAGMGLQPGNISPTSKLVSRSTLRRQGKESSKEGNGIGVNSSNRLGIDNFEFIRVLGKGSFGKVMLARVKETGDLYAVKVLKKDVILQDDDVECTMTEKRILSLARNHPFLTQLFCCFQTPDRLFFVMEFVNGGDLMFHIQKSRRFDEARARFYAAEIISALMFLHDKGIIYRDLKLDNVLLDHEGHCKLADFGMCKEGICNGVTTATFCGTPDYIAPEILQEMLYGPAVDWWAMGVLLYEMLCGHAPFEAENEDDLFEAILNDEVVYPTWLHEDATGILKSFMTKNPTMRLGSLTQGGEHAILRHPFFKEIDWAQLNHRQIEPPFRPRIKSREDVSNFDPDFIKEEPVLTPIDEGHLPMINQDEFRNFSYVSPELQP
smiles,measurement,setting,value
C=C[C@]1(C)CC[C@@](C)(C(C)C)c2cc3c4c(c[nH]c4c21)C[C@@H](CO)NC(=O)[C@H](C(C)C)N3C,inhibition,[1],inactive
same,inhibition,[2],inactive
same,Activity,HeLa [3],inactive
same,Activity,HeLa [4],inactive
same,Activity,Caspase-3 (Homo sapiens),Active
CCCCCCCCCCCCCC(=O)O[C@@H]1[C@@H](C)[C@@]2(O)[C@@H](C=C(CO)C[C@]3(O)C(=O)C(C)=C[C@@H]23)[C@@H]2C(C)(C)[C@]12OC(C)=O,Activity,HeLa [5],inactive
same,Activity,HeLa [6],inactive
COC(=O)C[C@H](NC(=O)[C@H](C)NC(=O)[C@@H](NC(=O)OCc1ccccc1)C(C)C)C(=O)CF (Cbz-Val-Ala-Asp(OMe)-CH2F),Activity,HeLa [7],inactive
same,Activity,HeLa [8],inactive
C=C[C@@]1(C)CC[C@](C)(C(C)C)c2cc3c4c(c[nH]c4c21)CC(=O)NC(=O)[C@H](C(C)C)N3C,pKi,[9],6.18
same,inhibition,[1],Active
same,pKi,[10],6.14
same,pKi,[11],6.22
same,inhibition,[2],Active
same,Activity,HeLa [3],Active
same,pKi,[12],6.32
same,Activity,HeLa [13],Active
same,Activity,HeLa [4],Active
same,pKi,[14],7.06
same,Activity,HeLa [15],Active
same,pKi,[16],6.44
same,inhibition,Caspase-3 (Homo sapiens),inactive
